Results as given in publication PMC5955861 (Oncogene, 2018).
Read-outs that look alike come from different tables or passages of the source.

Key:
BRD2/3/4 and BRDT = experiment: BROMOscan ligand-binding site-directed competition assay
MV-4-11B = experiment: alamarBlue cell proliferation assay; format: cell-based, human; settings: Homo sapiens
In short: (§1)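 Cell lines from ATCC or DSMZ were cultured per supplier's instructions and STR-authenticated. MV-4-11B is a clone of MV-4-11 carrying heterozygous TP53 c.742C>T (p.R248W). Cells were exposed to test compound in 96-well format, and viability was read after incubation with alamarBlue.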

THP-1 GFP = experiment: alamarBlue cell proliferation assay; format: cell-based; settings: Homo sapiens
In short: as §1

MOLT-4 = experiment: alamarBlue cell proliferation assay; format: cell-based; settings: Homo sapiens
In short: (§2)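 Leukemia, lymphoma and myeloma lines (from ATCC or DSMZ, grown per supplier instructions, STR-authenticated; GFP-labelled sublines where stated) were incubated with test compound in 96-well flat-bottom plates. Viability was read by alamarBlue conversion, and EC50 was taken from the concentration-response.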

NCI-H929 = experiment: alamarBlue cell proliferation assay; format: cell-based; settings: Homo sapiens
In short: as §2

OPM-2 = experiment: alamarBlue cell proliferation assay; format: cell-based; settings: Homo sapiens
In short: as §2

U266 B1 = experiment: alamarBlue cell proliferation assay; format: cell-based; settings: Homo sapiens, U-266
In short: as §1

RI-1 = experiment: alamarBlue cell proliferation assay; format: cell-based
In short: as §2

TMD8 = experiment: alamarBlue cell proliferation assay; format: cell-based; settings: Homo sapiens
In short: as §1

DB = experiment: alamarBlue cell proliferation assay; format: cell-based; settings: Homo sapiens
In short: as §2

HuT78 = experiment: alamarBlue cell proliferation assay; format: cell-based; settings: Homo sapiens
In short: as §2

SR-786 = experiment: alamarBlue cell proliferation assay; format: cell-based
In short: as §2

[1] = test system: AML primary patient samples; experiment: proliferation of ex vivo-treated primary patient samples; format: cell-based; settings: Homo sapiens
MV-4-11B AML cells = experiment: disseminated AML xenograft efficacy study; format: in vivo, CIEA-NOG mice; settings: MV-4-11B i.v. engrafted
THP-1 AML cells = experiment: disseminated AML xenograft efficacy study; format: in vivo, CIEA-NOG mice; settings: BI 894999 daily, 4 mg/kg p.o.
MV-4-11B cells = experiment: IncuCyte live-cell proliferation and caspase-3/7 apoptosis assay; format: cell-based
Hexim1 mRNA = Hexim1 mRNA in blood of xenograft bearing mice; format: in vivo; settings: 24 h after dosing; MV-4-11B xenograft bearing mice
In short: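 Mice bearing subcutaneous MV-4-11B xenografts were dosed daily with vehicle or test compound at 2, 4 or 12 mg/kg, and blood was collected on the indicated treatment days. Total RNA was isolated with TRI reagent, and 500 ng was reverse-transcribed. Hexim1 transcript was quantified by SYBR Green qRT-PCR.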

`CNc1nc(-c2nc3ccc(N4CCN(C)CC4)cc3n2Cc2ccccc2)cn2c(C)nnc12` [BI 894999] was tested, and the Kd (BRD2/3/4 and BRDT; BRD2/3/4 and BRDT, 24 bromodomains tested) was 0.49 to 1.6 nM, the “selectivity vs. BRD4-BD1” value (BRD2/3/4 and BRDT; other bromodomains of the panel (n = 24) vs. BRD4-BD1) was no less than 200 fold and the EC50 (MV-4-11B) was 6.8 ± 4 nM. The EC50 (MV-4-11B; read-out: anti-proliferative EC50) was 10 nM, the EC50 (THP-1 GFP) was 4.1 ± 2 nM and the EC50 (MOLT-4) was 40.7 ± 28.7 nM. For the same molecule, the EC50 (NCI-H929) was 3.6 ± 2 nM, the EC50 (OPM-2) was 8.9 ± 4.7 nM and the EC50 (U266 B1) was 14.3 ± 7.4 nM. For the same molecule, the EC50 (RI-1) was 6.2 ± 1.9 nM, the EC50 (TMD8) was 9.7 ± 3.7 nM and the EC50 (DB) was 11.6 ± 7.6 nM. The EC50 (HuT78) was 7.1 ± 3.7 nM, the EC50 (SR-786) was 77.3 ± 17.3 nM and the EC50 ([1]; 16/20 AML patient samples) was less than 10 nM. For the same molecule, the EC50 ([1]; read-out: BI 894999 EC50, AML Patient 1, risk group Intermediate) was 4 nM, the EC50 ([1]; read-out: BI 894999 EC50, AML Patient 2, risk group Intermediate) was less than 1 nM and the EC50 ([1]; read-out: BI 894999 EC50, AML Patient 3, risk group Intermediate) was 5 nM. For the same molecule, the EC50 ([1]; read-out: BI 894999 EC50, AML Patient 4, risk group High) was 1080 nM, the EC50 ([1]; read-out: BI 894999 EC50, AML Patient 5, risk group High) was 89 nM and the EC50 ([1]; read-out: BI 894999 EC50, AML Patient 6, risk group Intermediate) was 2 nM. It also gave an EC50 ([1]; read-out: BI 894999 EC50, AML Patient 7, risk group Intermediate) of 12 nM, an EC50 ([1]; read-out: BI 894999 EC50, AML Patient 8, risk group High) of 2 nM and an EC50 ([1]; read-out: BI 894999 EC50, AML Patient 9, risk group Intermediate) of 5 nM. For the same molecule, the EC50 ([1]; read-out: BI 894999 EC50, AML Patient 10, risk group High) was less than 1 nM, the EC50 ([1]; read-out: BI 894999 EC50, AML Patient 11, risk group High) was 18 nM and the EC50 ([1]; read-out: BI 894999 EC50, AML Patient 12, risk group Intermediate) was 4 nM. It also gave an EC50 ([1]; read-out: BI 894999 EC50, AML Patient 13, risk group Intermediate) of less than 1 nM, an EC50 ([1]; read-out: BI 894999 EC50, AML Patient 14) of less than 1 nM and an EC50 ([1]; read-out: BI 894999 EC50, AML Patient 15, risk group Intermediate) of 1 nM. The EC50 ([1]; read-out: BI 894999 EC50, AML Patient 16) was less than 1 nM, the EC50 ([1]; read-out: BI 894999 EC50, AML Patient 17, risk group High) was less than 1 nM and the EC50 ([1]; read-out: BI 894999 EC50, AML Patient 18, risk group Intermediate) was less than 1 nM. The EC50 ([1]; read-out: BI 894999 EC50, AML Patient 19, risk group Intermediate) was less than 1 nM, the EC50 ([1]; read-out: BI 894999 EC50, AML Patient 20, risk group Intermediate) was less than 1 nM and the survival prolongation (MV-4-11B AML cells; daily oral 2 mg/kg) was 29.5 days. The “tumor growth inhibition (TGI)” value (MV-4-11B AML cells; daily oral 2 mg/kg) was 96%, the survival prolongation (MV-4-11B AML cells; daily oral 4 mg/kg) was 52 days and the “tumor growth inhibition (TGI)” value (MV-4-11B AML cells; daily oral 4 mg/kg) was 99%. For the same molecule, the survival prolongation (THP-1 AML cells) was 22 days, the “effect on proliferation (IncuCyte)” value (MV-4-11B cells; 10 nM) was “Significant inhibition of proliferation” and the “time of peak of apoptosis (Caspase-3/7) after start of treatment” value (MV-4-11B cells; dose-range 0.05 to 100 nM) was “around 40 h”. The “Hexim1 levels in blood” value (Hexim1 mRNA) was “back to baseline”.
